Laboratory results reported in PubChem BioAssay.
Records with an inconclusive call do not appear.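 How the source made its calls, unless noted: active means inhibition over a set limit, the all-compound mean plus 3 SD, in both replicate runs; inconclusive means over that limit in just one replicate run; inactive means at or under that limit in both runs.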

Key:
[1] = OD615 S. cerevisiae growth inhibition, permissive medium, pilot counter-assay, permissive growth control for S. cerevisiae lifespan shortening project (AID 705;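 active means growth inhibition above 25% in both replicates, a cutoff set 3 SD above the mean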); settings: OD615, 24 h, at 10 µM, hits give high values
In short: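 System – S. cerevisiae with engineered DeaD lifespan system · Buffer or medium – SC raffinose/galactose permissive medium · Schedule – cells pre-grown 4 h, then 24 h compound exposure, 30 °C humidified · Technique – culture turbidity as optical density at 615 nm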

[2] = Restrictive medium S. cerevisiae growth inhibition, OD615, pilot screen of yeast lifespan reduction project, restrictive growth control (AID 706;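 active means growth inhibition above a set limit, 3 SD over mean compound inhibition, in both replicates, cut at about 43% in these data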;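 further: modified DeaD lifespan yeast strain shifted to restrictive glucose medium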); settings: OD615, 48 h, at 10 µM, hits give high values
In short: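 Material: engineered S. cerevisiae DeaD strain / Medium: glucose-based CSMM-D restrictive medium / Compound: single dose of 10 µM compound final, 0.25% DMSO / Timing: 4 h pre-incubation, 48 h exposure at 30 °C / Technique: OD615 absorbance reading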

[3] = viability gain of MRP-1-high H69AR cells under doxorubicin, pilot screen, MRP-1 activator project, CellTiter-Glo, duplicate (AID 807;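 active means viability increase at or above a cutoff of the median across tested compounds plus 3 SD, cut at about 8.5% in these data, passing the limit was not always enough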;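 further: compound pretreatment 18-22 h then 72 h combined with doxorubicin; 0% = doxorubicin alone and 100% = vehicle without doxorubicin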); settings: H69AR viability with doxorubicin, CellTiter-Glo luminescence; at 10 µM; hits give high values
[4] = growth suppression of beta-catenin knockout HCT116, pilot screen, human colon tumor cells (AID 823;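 active means cell viability at or below a set limit in both duplicate runs, the limit being the all-compound median minus 4 SD, cut at about 23% in these data, passing the limit was not always enough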;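 further: 0% = wells killed by 20 µM Hyamine and 100% = untreated DMSO cell wells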); settings: CellTiter-Glo, 60 h, at 10 µM, hits give low values
[5] = growth suppression of PTEN-deleted HCT116, pilot screen, cell-based, HCT116 clonal line, CellTiter-Glo (AID 824;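 active means viability at or below 27.92% in each of two runs, the all-compound median minus 4 SD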;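 further: 0% = 20 µM Hyamine control and 100% = vehicle cell control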); settings: 60 h, at 10 µM, hits give low values
[6] = inhibitors of the yeast RAM network, pilot screen, dse1pr::URA3 reporter, 5-FOA selection (AID 869);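 further: 0% = DMSO wells with no growth and 100% = 10 µM 1-NA-PP1 with full growth; RAM network block rescues cells from 5-FOA so hits raise OD615 growth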; settings: S. cerevisiae dse1pr::URA3 5-FOA growth, OD615, 2 d; at 10 µM; hits give high values; strain carries analog-sensitive mutant Cbk1 kinase
[7] = RAM signaling pathway blockade in yeast – S. cerevisiae, Pdr1DBD-CYC8 efflux-inhibited sensitized strain, primary screen (AID 1298;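 active means RAM network inhibition above 8.4% in each of two replicates, 3 SD over the compound average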;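 further: 0% = DMSO untreated cells without growth and 100% = 10 µM 1-NA-PP1 full growth; higher means more yeast growth rescued from 5-FOA killing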); settings: S. cerevisiae cbk1-as DSE1-URA3 strain, 5-FOA growth OD615, 2 d; at 50 µM; hits give high values

CCNc1nc(OCCNS(=O)(=O)c2cc(C)ccc2C)nc(N(C)C)n1
inactive: growth inhibition [1] -7.45% | growth inhibition [2] -11.1% | viability increase [3] -0.92% | viability [4] 78.7% | viability [5] 78.8% | inhibition [6] 0.025% | RAM network inhibition [7] -0.63%

CCOc1ccc(NS(=O)(=O)c2ccc3[nH]c(=O)oc3c2)cc1
inactive: growth inhibition [1] -11.6% | growth inhibition [2] -10.5% | viability increase [3] 1.01% | viability [4] 101% | viability [5] 92.6% | inhibition [6] 3.46% | RAM network inhibition [7] 4.48%

CC(C)Cc1cc(C(=O)Nc2ccc(F)cc2F)no1
inactive: growth inhibition [1] -18.9% | growth inhibition [2] -23.4% | viability increase [3] 1.32% | viability [4] 100% | viability [5] 98.6% | inhibition [6] 0.505% | RAM network inhibition [7] 0.21%

Cn1c(=O)c2c(SCC(=O)c3ccccc3)nc(C3CC3)nc2n(C)c1=O
inactive: growth inhibition [1] 13.4% | growth inhibition [2] 7.46% | viability increase [3] -2.05% | viability [4] 76.8% | viability [5] 77.8% | inhibition [6] 1.17% | RAM network inhibition [7] -1.03%

Cc1sc2nc(SCC(=O)NCc3ccco3)n(C)c(=O)c2c1C
inactive: growth inhibition [1] -4.25% | growth inhibition [2] -12.5% | viability increase [3] -4.96% | viability [4] 105% | viability [5] 94.3% | inhibition [6] 2.1% | RAM network inhibition [7] 3.82%

COc1cccc(-n2c(Cc3cc(=O)[nH]c(=O)[nH]3)nnc2SCC(=O)Nc2ccccc2)c1
inactive: growth inhibition [1] -5.92% | growth inhibition [2] -2.63% | viability increase [3] -0.3% | viability [4] 107% | viability [5] 97.8% | inhibition [6] 1.61% | RAM network inhibition [7] 0.67%

Cc1ccc2cc(-c3noc(C4CCCCC4)n3)c(=O)[nH]c2c1
inactive: growth inhibition [1] -10.9% | growth inhibition [2] -13% | viability increase [3] -2.36% | viability [4] 112% | viability [5] 104% | inhibition [6] 3.56% | RAM network inhibition [7] 4.76%

O=C(Cn1cc2c(n1)CCCC2)N1CCCC1
inactive: growth inhibition [1] -1.5% | growth inhibition [2] 1.53% | viability increase [3] 0.07% | viability [4] 95.5% | viability [5] 96.6% | inhibition [6] 1.14% | RAM network inhibition [7] 4.6%

CCOC(=O)NCc1ccc(CNC(=O)OCC)cc1
inactive: growth inhibition [1] -9.67% | growth inhibition [2] 4.35% | viability increase [3] -1.96% | viability [4] 97.1% | viability [5] 90% | inhibition [6] 0.81% | RAM network inhibition [7] 0.57%

O=C(O)CCCC(=O)N1CCN(c2nc(-c3ccccc3)c3ccccc3n2)CC1
inactive: growth inhibition [1] -9.64% | growth inhibition [2] -6.36% | viability increase [3] -1.22% | viability [4] 102% | viability [5] 93% | inhibition [6] 0.83% | RAM network inhibition [7] 4.79%

Cc1c(C(=O)NCc2ccc3c(c2)OCO3)sc2nc(-c3ccccc3)cn12
inactive: growth inhibition [1] 5.98% | growth inhibition [2] -4.12% | viability increase [3] -0.35% | viability [4] 111% | viability [5] 103% | inhibition [6] 3.05% | RAM network inhibition [7] 6.39%

CCCc1nc2c(o1)CC(CC(C)SCC)CC2=O (stereo not drawn)
inactive: growth inhibition [1] -7.34% | growth inhibition [2] -1.98% | viability increase [3] -0.4% | viability [4] 101% | viability [5] 98.8% | inhibition [6] 1.36% | RAM network inhibition [7] 5.75%

CC1CCCC(NC(=O)CSc2nnnn2C)C1C (stereo not drawn)
inactive: growth inhibition [1] -6.17% | growth inhibition [2] -10.1% | viability increase [3] 1.61% | viability [4] 95.5% | viability [5] 101% | inhibition [6] 1.29% | RAM network inhibition [7] 2.27%

COC(=O)C1C(O)=C(C=NCC(C)N=CC2=C(O)C(C(=O)OC)C(C)(C)CC2=O)C(=O)CC1(C)C (stereo not drawn)
inactive: growth inhibition [1] -4.88% | growth inhibition [2] -3.87% | viability increase [3] -0.55% | viability [4] 92.4% | viability [5] 93.7% | inhibition [6] 2.5% | RAM network inhibition [7] 0.9%

COc1ccc(S(=O)(=O)n2cnc3cc(C)c(C)cc32)cc1
inactive: growth inhibition [1] 3.51% | growth inhibition [2] 6.05% | viability increase [3] -1.56% | viability [4] 90.9% | viability [5] 93.4% | inhibition [6] 1.26% | RAM network inhibition [7] -1.04%

CCOC(=O)N1CCN(C(=O)c2cc(C)no2)CC1
inactive: growth inhibition [1] -9.98% | growth inhibition [2] -7.27% | viability increase [3] 1.34% | viability [4] 104% | viability [5] 109% | inhibition [6] 1.04% | RAM network inhibition [7] 2.19%

Cc1nnc(SCCC(C)C)[nH]c1=O
inactive: growth inhibition [1] -1.1% | growth inhibition [2] 0.225% | viability increase [3] -2.93% | viability [4] 101% | viability [5] 99.7% | inhibition [6] 0.745% | RAM network inhibition [7] 3.25%

Cc1ccc(-c2nn3c(C)nnc3s2)cc1NC(=O)COc1ccc(Cl)cc1
inactive: growth inhibition [1] -4.13% | growth inhibition [2] 25.3% | viability increase [3] -1.1% | viability [4] 93.8% | viability [5] 90.8% | inhibition [6] 2.17% | RAM network inhibition [7] 6.41%

COc1ccc(C(=O)Nc2ccccc2C(=O)NCCCn2ccnc2)cc1
inactive: growth inhibition [1] -1.82% | growth inhibition [2] -2.64% | viability increase [3] -0.82% | viability [4] 95.1% | viability [5] 92.9% | inhibition [6] 0.715% | RAM network inhibition [7] 2.86%

O=S(=O)(c1cccc(-n2cnnn2)c1)N1CCOCC1
inactive: growth inhibition [1] -5.21% | growth inhibition [2] -3.17% | viability increase [3] -1.69% | viability [4] 94.3% | viability [5] 93% | inhibition [6] 1.6% | RAM network inhibition [7] 2.96%

COc1ccc(-c2nc(CNS(=O)(=O)c3cc(OC)ccc3OC)cs2)cc1
inactive: growth inhibition [1] 2.43% | growth inhibition [2] 5.36% | viability increase [3] -1.76% | viability [4] 92% | viability [5] 89.7% | inhibition [6] 0.53% | RAM network inhibition [7] 5.82%

Nc1nc(N2CCOCC2)nc(N(c2ccccc2)c2ccccc2)n1
inactive: growth inhibition [1] -17.1% | growth inhibition [2] -9.3% | viability increase [3] -1.89% | viability [4] 107% | viability [5] 92.4% | inhibition [6] 1.93% | RAM network inhibition [7] 1.9%

CCOC(=O)c1cnc2c(C)cccc2c1NCc1ccco1
inactive: growth inhibition [1] -10.5% | growth inhibition [2] -9.38% | viability increase [3] -4.61% | viability [4] 82.5% | viability [5] 79% | inhibition [6] 1.28% | RAM network inhibition [7] -0.77%

CCn1cc(C(=O)NCC(=O)OC)c2cc(OC)c(OC)cc2c1=O
inactive: growth inhibition [1] -6.43% | growth inhibition [2] -18.9% | viability increase [3] 0.9% | viability [4] 105% | viability [5] 104% | inhibition [6] 0.59% | RAM network inhibition [7] 2.3%
